# Bioassay records from PubChem.
# A selection: hits, their analogues and other compounds. The true share with any hit is near 2.3%.
# TPT1 inh: Candida albicans TPT1 enzyme inhibitors, primary screen, biochemical, fluorescence polarization | tRNA 2'-phosphotransferase TPT1 (Candida albicans SC5314) | recombinant caTPT1, FP RNA substrate dephosphorylation | inhibition, % at 5 µM | actives 0.81% (n = 300,000) | AID 1962, 2009;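 active = inhibition above the mean of all tested compounds plus 3 SD, set per screening campaign, cut at about 24% in these data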;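 also: plate controls were DMSO alone for no effect and ferristatin control at 100 nM for full effect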
# CSN deneddyl inh: inhibitors of CSN-mediated cullin deneddylation, primary screen, biochemical, fluorescence polarization, uHTS; COP9 signalosome complex subunit 5 (Homo sapiens), Q92905; Purified CSN, SCF-Nedd8-OG deneddylation; inhibition, % at 12.5 µM; actives 0.38% (n = 360,000);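 active = pattern-corrected inhibition above about 35%, with an unprinted fluorescence ratio check between 0.5 and 1.5, limit read from the data, passing the limit was not always enough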;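 also: 0% = enzyme with substrate and 100% = substrate without enzyme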
# Target sequence (Q92905 whole entry, looked up, one chain of several): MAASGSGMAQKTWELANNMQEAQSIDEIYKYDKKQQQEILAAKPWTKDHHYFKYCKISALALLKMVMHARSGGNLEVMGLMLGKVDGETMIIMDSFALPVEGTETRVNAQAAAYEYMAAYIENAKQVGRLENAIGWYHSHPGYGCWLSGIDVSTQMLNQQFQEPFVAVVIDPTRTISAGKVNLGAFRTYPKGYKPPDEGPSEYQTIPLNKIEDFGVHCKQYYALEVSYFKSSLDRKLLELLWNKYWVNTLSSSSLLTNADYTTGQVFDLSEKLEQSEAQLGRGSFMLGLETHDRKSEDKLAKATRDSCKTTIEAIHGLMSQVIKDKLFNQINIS
#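 Schedule: reaction 90 min, room temperature / Assay system: HEK293T-derived human Csn5 enzyme / Input: Csn5 at 0.24 nM final / Measure: inhibition of Csn5 cleavage, % / Control set: substrate-only high control, full reaction low control / Technique: fluorescence polarization of the substrate / Buffer or medium: Tris/NaCl/DTT buffer, pH 7.5 / Reagent: SCFSkp2-Nedd8OG substrate at 10 nM final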
# Myeloid diff 2: induction of myeloid progenitor differentiation, primary screen, cell-based, flow cytometry, MLPCN library. ER-HoxA9 myeloid progenitors, lysozyme-GFP differentiation. AID 624256, 2012. calls only at 10 µM. actives 1% (n = 360,000);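 active = normalized GFP-positive differentiation at or above the plate's own cutoff, the solvent-only control mean plus 3 SD; inconclusive = no clear call, values can overlap the other calls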;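 also: cells exposed to compound for four days before flow analysis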
# Rpn11 block: Rpn11 (PSMD14) deubiquitinase inhibitors, primary screen, biochemical, fluorescence polarization, uHTS. inhibition, % at 20 µM. human 26S proteasome, Ub4-pepOG fluorescence polarization; 20S core pre-blocked with epoxomicin. actives 0.59% (n = 360,000). 26S proteasome non-ATPase regulatory subunit 14 (Homo sapiens), O00487;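 active = inhibition at 20 µM, scaled to each plate's controls, above about 33%, limit read from the data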
# Target sequence (O00487 whole entry, looked up): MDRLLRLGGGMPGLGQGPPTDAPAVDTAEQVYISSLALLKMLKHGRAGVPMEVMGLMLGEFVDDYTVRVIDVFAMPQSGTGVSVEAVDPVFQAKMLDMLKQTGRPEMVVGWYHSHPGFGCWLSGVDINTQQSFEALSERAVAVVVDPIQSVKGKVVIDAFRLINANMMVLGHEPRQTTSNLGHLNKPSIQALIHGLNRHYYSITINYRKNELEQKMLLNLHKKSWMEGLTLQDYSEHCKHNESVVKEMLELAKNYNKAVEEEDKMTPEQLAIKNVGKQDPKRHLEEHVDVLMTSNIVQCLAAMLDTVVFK
# HNF4A DNA FP: change in binding of human HNF4A to DNA, primary screen, biochemical, fluorescence polarization, FITC-DNA; 1 h; Hepatocyte nuclear factor 4-alpha (Homo sapiens), P41235; actives 0.3% (n = 360,000); activity change, % at 10 µM; in the data active = activity change above about 30%, passing the limit was not always enough
# The depositor's hits bear a star; i = inactive; ? = inconclusive; . = no result shown; + = active, no number.
SMILES,TPT1 inh,CSN deneddyl inh,Myeloid diff 2,Rpn11 block,HNF4A DNA FP
COc1ccc(/C=C/CN2CCN(CCc3ccccc3)C(CCO)C2)cc1 (stereo unspecified),4.3,8.6,+,33.9,-1.4
COC(=O)C1=C(O)/C(=C\c2ccc(CNC(=O)C(=O)Nc3ccc(C)cc3)o2)N=C1C,-4.2,35.6*,i,0.8,0.4
COc1ccc(CCNC(=O)COC(=O)c2cc(S(=O)(=O)N3CCOCC3)ccc2C)cc1OC,.,4.3,i,-13.3,2.3
Cc1ccc(S(=O)(=O)N2CCOCC2)cc1C(=O)OCC(=O)NC1CC1,.,60.1*,i,1.7,0.9
COc1ccc(S(=O)(=O)N(C)CC(=O)Nc2ccccc2OC)cc1,-1.8,-0.8,i,-1.9,-3.6
COc1cccc(/C=C2/SC(=S)N(CCCC(=O)Nc3ccc(O)cc3)C2=O)c1,2.3,-1.3,i,-4.8,3.0
CC(=O)Nc1ccc(S(=O)(=O)Nc2ccccc2C(=O)N2CCCCCC2)cc1,-3.3,-0.1,i,-7.2,-0.8
CC(C)Oc1cc(F)ccc1-c1cc(C(=O)NCc2ccccn2)[nH]n1,.,-0.6,i,-2.6,4.8
O=C1C2CCCN2C(c2ccccc2)N1c1ccc(Cl)cc1 (stereo unspecified),1.3,3.2,+,-0.4,3.4
Cc1cccc(NC(=O)[C@H](Cc2c[nH]c3ccccc23)NC(=O)[C@@H]2Cc3ccccc3CN2)c1,0.3,5.2,i,5.1,3.4
CC(C)n1cnc2c(Nc3cccc(Cl)c3)nc(NCCCO)nc21,-0.9,-1.3,+,-1.3,1.1
CC(NC(=O)/C(C#N)=C1\N=C(NC(=O)c2cccs2)c2ccccc21)c1ccccc1 (stereo unspecified),8.7,15.2,+,16.0,54.9*
CC1CCN(S(=O)(=O)c2cccc3cccnc23)CC1,0.9,0.6,i,-1.2,-0.8
CC1(c2ccc3c(c2)OCCO3)NC(=O)N(CC(=O)Nc2ccccc2SCC#N)C1=O (stereo unspecified),.,6.7,+,25.6,12.9
O=S(=O)(c1cccs1)N1CCN(c2ccc(O)cc2)CC1,-2.4,-1.6,+,-3.3,-2.3
CCN(CC)S(=O)(=O)c1ccc(Cl)c(C(=O)OC)c1,-0.4,3.8,+,-4.4,-4.9
Cc1cnc(C(=O)OCC(=O)Nc2cc(-c3ccccc3)nn2-c2ccccc2)cn1,2.5,-0.5,i,-0.4,0.3
CC(C)Cn1c(SCC(=O)N(C)c2c(N)n(Cc3ccccc3)c(=O)[nH]c2=O)nc2ccccc21,3.3,3.3,i,-0.8,1.2
Cc1ccc2c(CN3CCCc4ccccc43)cc(=O)oc2c1C,16.5,14.4,+,.,17.6
O=C(Oc1ccc(Cl)c(Cl)c1)C1=CC=CN2CCS(=O)(=O)N=C12,.,0.9,i,0.7,-1.8
COc1ccc(CC(N)c2csc(NC(=O)Nc3ccccc3-c3ccccc3)n2)cc1 (stereo unspecified),.,-0.5,i,13.4,0.6
CCOc1cc(/C=C2/C(=N)N3C(=NC2=O)SN=C3S(C)(=O)=O)ccc1OC(=O)c1ccco1,7.9,25.4,i,62.1*,34.0
CCCCCCCCC(=O)c1c(OC)oc(C=O)cc1=O,.,68.2*,i,.,91.9
C#CCOCCOCCOCCNc1nc(N2CCN(C(=O)C([C@@H](C)O)n3cc([C@@H](N)CCCCN)nn3)CC2)nc(N2CCN(C(=O)C([C@@H](C)O)n3cc([C@@H](N)CCCCN)nn3)CC2)n1 (stereo partly specified),.,-0.9,i,-16.6,7.5
CC(=O)c1c(O)c(C)c(O)c2c1OC1=Cc3c(c(C)nn3C)C(=O)C12C (stereo unspecified),.,1.3,i,1.7,3.8
SMILES,TPT1 inh,CSN deneddyl inh,Myeloid diff 2,Rpn11 block,HNF4A DNA FP
Cc1ccccc1NC(=O)Nc1nc(C(N)C2CCCCC2)cs1 (stereo unspecified),.,0.8,i,0.2,3.2
COCCCNC(=O)Cn1cc(/C=C(\C#N)C(=O)NC2CC2)c2ccccc21,-5.0,2.0,i,-1.7,0.1
Cc1nn(CC(=O)N(C)Cc2ccccc2)c(=O)c2cccn12,-2.5,-0.6,i,-4.4,-3.4
COc1ccc(N/C=C/C(=O)C(F)(F)F)cc1,1.3,-13.2,i,-2.2,-0.8
O=C(NCCN1CCN(c2ccc([N+](=O)[O-])cc2)CC1)NCc1ccccc1,-5.5,-2.6,i,4.2,-3.4
O=C(c1ccc(S(=O)(=O)Cc2cc(F)ccc2F)c([N+](=O)[O-])c1)N1CCCCC1,-3.9,4.0,+,-1.7,0.5
CN(C)CCNc1ccc(CO)c2sc3ccc(O)cc3c(=O)c12,.,5.5,.,39.1,35.6*
O=C(/C=C/c1ccc(F)cc1)N1CC[C@@]2(O)CCCC[C@H]2C1,-0.8,-5.0,+,3.1,-0.8
C=CCn1c(C)cc(-c2csc(NC)n2)c1C,.,-21.7,+,-61.3,-4.8
COc1ccc(NC(=O)CN(C)S(=O)(=O)c2ccccc2)c([N+](=O)[O-])c1,3.4,4.5,i,15.5,39.4*
Cc1cc(/C=N/n2cnnc2)c(C)n1-c1ccc(OCc2ccc(F)cc2)cc1,-1.6,7.6,+,-5.6,0.5
CN1C(C(=O)Nc2ccccn2)=C(O)c2sccc2S1(=O)=O,-4.6,-4.0,+,-2.0,2.6
Cc1nc(C)c(C(=O)OCC(=O)Nc2ccccc2SCC#N)s1,.,11.6,+,36.9,11.6
COc1ccccc1CNCC(O)(c1ccc(Cl)cc1)c1ccc(Cl)cc1,-2.5,0.2,+,-5.3,2.4
S=C1Nc2ccccc2CS1,.,-2.2,i,-3.6,-4.7
O=C(Nc1ccccc1-c1nc2ccccc2[nH]1)c1ccc(N2C(=O)CCC2=O)cc1,2.8,53.9*,+,.,85.4*
COc1ccc2ccn(S(=O)(=O)c3ccccc3)c2c1,-1.6,1.7,i,-4.4,3.5
Cc1ccc(-c2csc(NC(=O)CCNC(=O)c3ccco3)n2)cc1,0.4,-2.1,i,0.4,40.2*
N#Cc1ccc(N[C@@H]2CCN3C(=O)c4ccccc4[C@@H]3C[C@H]2O)cc1,.,0.0,+,-7.1,0.2
O=C(C1CCC(=O)N(C2CCCC2)C1)N1CCC(Oc2cccc(F)c2)CC1 (stereo unspecified),1.8,0.9,+,0.5,1.8
Cc1cn([C@H]2C[C@H](O)[C@@H](CCC(=O)NCCc3ccc4ccccc4c3)O2)c(=O)[nH]c1=O,.,2.1,i,-12.4,0.0
Cc1onc(-c2ccccc2Cl)c1C(=O)NCc1ccco1,4.2,48.8*,i,-18.2,-12.1
COc1ccc(C(=O)N=C2SC3CS(=O)(=O)CC3N2Cc2ccc(OC)c(OC)c2)cc1 (stereo unspecified),-4.0,0.2,i,-7.8,3.0
Cc1noc(C)c1COc1ccc(C(=O)OCC(=O)N2CC3(C)CC2CC(C)(C)C3)cc1 (stereo unspecified),-4.9,36.9*,i,-14.1,0.7
COc1ccc(CCN2C(=O)CC(NNc3ccc([N+](=O)[O-])cc3)C2=O)cc1OC (stereo unspecified),1.8,3.4,+,7.5,-3.8
